Among the data in ChEMBL document CHEMBL4627359, “Design, synthesis and biological evaluation of spiropyrazolopyridone derivatives as potent dengue virus inhibitors” (Bioorg Med Chem Lett, 2020) are EC50 and CC50 values, retold here.

In one data set the test system is dengue virus type 3. In words: Antiviral activity against DENV3 infected in human Huh7 cells. It is filed as functional, organism-based. Conditions: Huh-7. In short, it runs like this: (§1)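 Huh7 cells stably carrying a DENV replicon (serotype 1, 2, 3 or 4) with Renilla luciferase and neomycin-resistance genes. Seeded at 10k/well, incubated overnight at 37 °C in 5% CO₂, then given 2-fold serial compound dilutions in duplicate. After 48 h, luciferase was read with EnduRen live-cell substrate. EC50 came from four-parameter logistic fits of dose-response curves.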

The subject of a further data set is dengue virus type 4. In words: Antiviral activity against DENV4 infected in human Huh7 cells. Type of data set: functional, organism-based. Conditions: Huh-7. Summed up: as §1
The subject of another data set is dengue virus type 2. In words: Antiviral activity against DENV2 infected in human Huh7 cells. Conditions: Huh-7. Type of data set: functional, organism-based. In short, it runs like this: as §1
A further data set has as its system Huh-7. In words: Cytotoxicity against human HuH7 cells infected with DENV2 assessed as reduction in cell viability. Type of data set: cell-based. In short, it runs like this: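 Cytotoxicity was read in Huh7 cells stably carrying the DENV-2 Renilla luciferase replicon. Cells were seeded at 10k/well, incubated overnight at 37 °C in 5% CO₂, then given 2-fold serial compound dilutions in duplicate for 48 h. After the live-cell luciferase read, CellTiter-Glo was added to the same wells to measure viability.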

A further data set has as its system dengue virus type 1. In words: Antiviral activity against DENV1 infected in human Huh7 cells. Conditions: Huh-7. It is filed as functional, organism-based. Summed up: as §1

As for `O=C1CC2(C(=O)Nc3ccc(Cl)cc32)c2cnn(Cc3ccc(Cl)cc3)c2N1` (stereo not drawn), the EC50 in the data set with dengue virus type 3 is 6 nM; in the data set with dengue virus type 4, greater than 10000 nM; with dengue virus type 2 it was 110 nM; in the data set with dengue virus type 1, 2400 nM. For the same compound, in the data set with Huh-7, the CC50 is greater than 10000 nM.
In the data set on dengue virus type 2, `NC(=O)C1C(=O)Nc2c(cnn2Cc2ccc(Cl)cc2)C12C(=O)Nc1ccc(Cl)cc12` (stereo not drawn) showed a 50% effective concentration (EC50) of 3200 nM. Besides, the cytotoxic concentration (CC50) with Huh-7 turned out to be 50000 nM.
Consider `Cc1nn(Cc2ccc(Cl)cc2)c2c1C1(CC(=O)N2)C(=O)Nc2ccc(Cl)cc21` (stereo not drawn), for which the EC50 in the data set on dengue virus type 3 is 25 nM; in the data set with dengue virus type 4, greater than 5000 nM; in the data set with dengue virus type 2, 1800 nM; with dengue virus type 1, 2500 nM. Further, in the data set with Huh-7, the 50% cytotoxic concentration (CC50) was greater than 10000 nM.
In the data set on dengue virus type 2, `O=C1CC2(C(=O)Nc3ccc(Cl)cc32)c2cn(Cc3ccc(Cl)cc3)nc2N1` (stereo not drawn) returned an EC50 of 4400 nM. Moreover, in the data set on Huh-7, the CC50 is greater than 10000 nM.
For `O=C1CC2(C(=O)Nc3ccc(Cl)cc32)c2c(C3CC3)nn(Cc3ccc(Cl)cc3)c2N1` (stereo not drawn) the same measures were 1900 nM and greater than 10000 nM.
Regarding `O=C1CC2(C(=O)Nc3ccc(Cl)cc32)c2cnn(Cc3ccc(F)cc3)c2N1` (stereo not drawn), in the data set on dengue virus type 2, a half-maximal effect (EC50) was put at 4200 nM.
As to `O=C1CC2(C(=O)Nc3ccc(Cl)cc32)c2cnn(Cc3ccc(Cl)c(F)c3)c2N1` (stereo not drawn), the EC50 in the data set with dengue virus type 3 is 19 nM; in the data set with dengue virus type 4, greater than 5000 nM; with dengue virus type 2 it was 50 nM; in the data set on dengue virus type 1 it was 1800 nM. For the same compound, the 50% cytotoxic concentration (CC50) in the data set with Huh-7 is greater than 10000 nM.
For `O=C1CC2(C(=O)Nc3ccc(Cl)cc32)c2cnn(Cc3ccc(Cl)c(Cl)c3)c2N1` (stereo not drawn) the same measures were greater than 5000 nM, greater than 5000 nM, 62 nM, 1800 nM and greater than 10000 nM.
In turn, `COC(=O)c1ccc(Cn2ncc3c2NC(=O)CC32C(=O)Nc3ccc(Cl)cc32)cc1` (stereo not drawn) displayed an EC50 in the data set on dengue virus type 2 greater than 5000 nM.
The same measure, in the same setting: the result for `N#Cc1ccc(Cn2ncc3c2NC(=O)CC32C(=O)Nc3ccc(Cl)cc32)cc1` (stereo not drawn) reads greater than 5000 nM.
`N#CC1C(=O)Nc2c(cnn2Cc2ccc(Cl)cc2)C12C(=O)Nc1ccc(Cl)cc12` (stereo not drawn) gave a half-maximal effective concentration (EC50) in the data set with dengue virus type 2 of 8600 nM. Moreover, the CC50 in the data set on Huh-7 turned out to be 50000 nM.
In turn, `CC(=O)C1C(=O)Nc2c(cnn2Cc2ccc(Cl)cc2)C12C(=O)Nc1ccc(Cl)cc12` (stereo not drawn) returned an EC50 in the data set on dengue virus type 2 greater than 10000 nM. Moreover, the CC50 with Huh-7 was greater than 20000 nM.
For `O=C1CC2(C(=O)Nc3ccc(Cl)cc32)c2cn(Cc3ccc(Cl)c(Cl)c3)nc2N1` (stereo not drawn) the same measures were 1100 nM and greater than 10000 nM.
In the data set with dengue virus type 2, `N#Cc1cn(Cc2ccc(Cl)cc2)c2c1C1(CC(=O)N2)C(=O)Nc2ccc(Cl)cc21` (stereo not drawn) registered a 50% effective concentration (EC50) greater than 5000 nM.
As to `O=C1CC2(C(=O)Nc3ccc(Cl)cc32)c2cnn(Cc3ccc(Cl)cc3F)c2N1` (stereo not drawn), the 50% effective concentration (EC50) in the data set with dengue virus type 3 was 390 nM; in the data set with dengue virus type 4, greater than 5000 nM; with dengue virus type 2 it was 140 nM; in the data set on dengue virus type 1 it was 2300 nM. Besides, the CC50 in the data set on Huh-7 is greater than 10000 nM.
The corresponding values for `O=C1CC2(C(=O)Nc3ccc(Cl)cc32)c2cnn(Cc3ccc(C(F)(F)F)cc3C(F)(F)F)c2N1` (stereo not drawn) are 17 nM, greater than 5000 nM, 38 nM, 1600 nM and greater than 10000 nM.
In the data set with dengue virus type 2, `O=C1CC2(C(=O)Nc3ccc(Cl)cc32)c2cnn(Cc3ccc(C(=O)O)cc3)c2N1` (stereo not drawn) yielded a half-maximal effective concentration (EC50) greater than 5000 nM.
In turn, `CS(=O)(=O)c1ccc(Cn2ncc3c2NC(=O)CC32C(=O)Nc3ccc(Cl)cc32)cc1` (stereo not drawn) returned an EC50 with dengue virus type 2 greater than 5000 nM.

As usually defined, the EC50 is the concentration needed to bring the measured effect to its halfway point. As usually defined, the CC50 is the concentration that lowers cell viability or growth by half.
